{
  "source": "ChEMBL document CHEMBL4330067",
  "about": "“Synthesis and mechanistic studies of diketo acids and their bioisosteres as potential antibacterial agents” (Eur J Med Chem, 2019)",
  "key": {"Salmonella typhimurium": {"tested_on": "Salmonella typhimurium", "test": "Antibacterial activity against Salmonella typhimurium MTCC 3224 after 24 hrs by broth dilution assay", "type": "functional, Salmonella enterica subsp. enterica serovar Typhimurium", "conditions": "Salmonella enterica, MTCC 3224, 24 h", "method_in_brief": "(§1)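 Broth dilution per NCCLS in nutrient broth, serial dilutions 1000 to 7.8 µg/mL, DMSO below 4% final. Inoculum approx. 2.5×10⁶ cells/mL, 37 °C with shaking at 150 rpm for 24 h. MIC taken as the lowest concentration with no visible growth. Ciprofloxacin served as positive control.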"}, "Streptococcus pneumoniae [1]": {"tested_on": "Streptococcus pneumoniae", "test": "Induction of cellular damage in Streptococcus pneumoniae assessed as distorted cell membrane at MIC after 1 hr by TEM analysis", "type": "functional, organism-based"}, "Enterococcus faecalis": {"tested_on": "Enterococcus faecalis", "test": "Inhibition of Enterococcus faecalis methionine aminopeptidase 1A at 100 uM using Met-AMC as substrate relative to control", "method_in_brief": "(§2)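 Purified MetAP at 4 µM in 50 mM HEPES with 150 mM KCl and CoCl2 at 3 molar equivalents of enzyme. pH 7.5 for SpMetAP1a and EfMetAP1a, pH 8.0 for HsMetAP1b. Substrate L-Met-AMC at 50, 100 and 150 µM. Compounds (10 mM DMSO stocks) tested over 1 to 120 µM for % inhibition; Ki by Dixon method.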"}, "Escherichia coli [2]": {"tested_on": "Escherichia coli", "test": "Antibacterial activity against Escherichia coli MRAE44 at 1024 ug/mL after 24 hrs by broth dilution assay", "type": "functional, organism-based", "method_in_brief": "(§3)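 Multidrug-resistant E. coli isolates in Luria broth, test range 8 to 1024 µg/mL (ciprofloxacin 0.49 to 63.3 µg/mL). Inoculum 10 µL of a 1000-fold diluted 0.1 OD600 culture, incubated overnight at 37 °C. OD read at 600 nm. % inhibition = (a−b)/a×100, with media and compound-colour blanks subtracted.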"}, "Escherichia coli [3]": {"tested_on": "Escherichia coli", "test": "Antibacterial activity against Escherichia coli MRAE32 after overnight incubation", "type": "functional", "method_in_brief": "as §3"}, "Escherichia coli [4]": {"tested_on": "Escherichia coli", "test": "Antibacterial activity against Escherichia coli MROB11 after overnight incubation", "type": "functional", "method_in_brief": "as §3"}, "Escherichia coli [5]": {"tested_on": "Escherichia coli", "test": "Synergistic antibacterial activity against Escherichia coli MRA11 assessed as fractional inhibitory concentration index after 18 hrs in presence of ciprofloxacin by checkerboard method", "type": "functional", "method_in_brief": "(§4)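 Checkerboard combination with ciprofloxacin in Mueller-Hinton broth: compound 1024 to 16 µg/mL crossed with ciprofloxacin 128 to 2 µg/mL. Inoculum 5×10⁵ CFU/mL suspension, 18 h at 37 °C. Fractional inhibitory concentration index derived from the combination.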"}, "Escherichia coli [6]": {"tested_on": "Escherichia coli", "test": "Antibacterial activity against Escherichia coli MRAE32 at 512 ug/mL after 24 hrs by broth dilution assay relative to control", "type": "functional", "method_in_brief": "as §3"}, "Pseudomonas aeruginosa": {"tested_on": "Pseudomonas aeruginosa", "test": "Bactericidal activity against Pseudomonas aeruginosa at 1 to 2 times MIC after 24 hrs by spectrophotometric analysis", "type": "functional, organism-based", "method_in_brief": "(§5)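 Growth kinetics in 50 mL nutrient broth seeded at approx. 2×10⁶ cells/mL, compound at 2MIC, MIC and ½MIC, 37 °C at 160 rpm. Ciprofloxacin 10 µg/mL as positive control. 1 mL aliquots taken every 2 h from 0 to 22 h. Turbidity read at 600 nm and OD plotted against time.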"}, "Homo sapiens": {"organism": "Homo sapiens", "test": "Inhibition of human methionine aminopeptidase 1B at 100 uM using Met-AMC as substrate relative to control", "method_in_brief": "as §2"}, "CHO [7]": {"tested_on": "CHO", "test": "Cytotoxicity against CHO cells at 50 ug/mL after 48 hrs by MTT assay", "type": "cell-based, Cricetulus griseus", "conditions": "chinese hamster", "method_in_brief": "(§6)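 MTT assay: cells maintained in DMEM with 10% FBS and penicillin/streptomycin at 37 °C, 5% CO2. Seeded at approx. 2×10⁴ cells/well, 24 h before treatment, then exposed to 10 to 400 µg/mL for 48 h at 37 °C. MTT (5 mg/mL stock in PBS) added for 4 h, formazan dissolved in DMSO, A570 read. Triplicate wells; viability given relative to untreated cells.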"}, "Escherichia coli [8]": {"tested_on": "Escherichia coli", "test": "Induction of cellular damage in Escherichia coli assessed as distorted cell membrane at MIC after 1 hr by TEM analysis", "type": "functional, organism-based"}, "Escherichia coli [9]": {"tested_on": "Escherichia coli", "test": "Bactericidal activity against Escherichia coli at sub-MIC after 22 hrs by spectrophotometric analysis", "type": "functional, organism-based", "method_in_brief": "as §5"}, "Escherichia coli [10]": {"tested_on": "Escherichia coli", "test": "Antibacterial activity against Escherichia coli MRC17 after overnight incubation", "type": "functional", "method_in_brief": "as §3"}, "[11]": {"test": "Inhibition of Enterococcus faecalis methionine aminopeptidase 1A using Met-AMC as substrate by Dixon method", "method_in_brief": "as §2"}, "CHO [12]": {"tested_on": "CHO", "test": "Cytotoxicity against CHO cells at 300 ug/mL after 48 hrs by MTT assay", "type": "cell-based, Cricetulus griseus", "conditions": "chinese hamster", "method_in_brief": "as §6"}, "Escherichia coli [13]": {"tested_on": "Escherichia coli", "test": "Antibacterial activity against Escherichia coli MRC24 at 512 ug/mL after 24 hrs by broth dilution assay relative to control", "type": "functional", "method_in_brief": "as §3"}, "Escherichia coli [14]": {"tested_on": "Escherichia coli", "test": "Antibacterial activity against Escherichia coli MRAE33 after overnight incubation", "type": "functional", "method_in_brief": "as §3"}, "Klebsiella pneumoniae": {"tested_on": "Klebsiella pneumoniae", "test": "Antibacterial activity against Klebsiella pneumoniae ATCC 700603 after 24 hrs by broth dilution assay", "type": "functional", "conditions": "Klebsiella pneumoniae, 700603, 24 h", "method_in_brief": "as §1"}, "[15]": {"test": "Inhibition of Streptococcus pneumoniae methionine aminopeptidase 1A using Met-AMC as substrate by Dixon method", "method_in_brief": "as §2"}, "Escherichia coli [16]": {"tested_on": "Escherichia coli", "test": "Antibacterial activity against Escherichia coli MRAE26 at 1024 ug/mL after 24 hrs by broth dilution assay relative to control", "type": "functional", "method_in_brief": "as §3"}, "Streptococcus pneumoniae [17]": {"tested_on": "Streptococcus pneumoniae", "test": "Antibacterial activity against Streptococcus pneumoniae MTCC 655 after 24 hrs by broth dilution assay", "type": "functional", "conditions": "MTCC 655, 24 h", "method_in_brief": "as §1"}, "Escherichia coli [18]": {"tested_on": "Escherichia coli", "test": "Synergistic antibacterial activity against Escherichia coli MRA11 after 18 hrs in presence of ciprofloxacin by checkerboard method", "type": "functional", "conditions": "MRA11, 18 h", "method_in_brief": "as §4"}, "Escherichia coli [19]": {"tested_on": "Escherichia coli", "test": "Antibacterial activity against Escherichia coli MRAE44 after overnight incubation", "type": "functional", "method_in_brief": "as §3"}},
  "note": "pKi: −log10 of the molar value. Activity calls are given as the source filed them. The rule behind the calls is not given here.",
  "data": [
    {"compound": "Cc1c(C(=O)/C=C(\\O)C(=O)N[C@H](C)C(=O)O)oc2ccc(Br)cc12", "values": [
      {"measurement": "MIC", "setting": "Salmonella typhimurium", "result": 500, "unit": "µg/mL"},
      {"measurement": "Activity", "setting": "Streptococcus pneumoniae [1]", "result": "Active"},
      {"measurement": "inhibition", "setting": "Enterococcus faecalis", "result": 92.7, "unit": "%"},
      {"measurement": "Activity", "setting": "Escherichia coli [2]", "result": "Active"},
      {"measurement": "ICmax", "setting": "Escherichia coli [3]", "result": 512, "unit": "µg/mL"},
      {"measurement": "ICmax", "setting": "Escherichia coli [4]", "result": 512, "unit": "µg/mL"},
      {"measurement": "fractional inhibitory concentration index (FICI)", "setting": "Escherichia coli [5]", "result": 1.125},
      {"measurement": "Activity", "setting": "Escherichia coli [6]", "result": 100, "unit": "%"},
      {"measurement": "Activity", "setting": "Pseudomonas aeruginosa", "result": "Active"},
      {"measurement": "inhibition", "setting": "Homo sapiens", "result": 87.5, "unit": "%"},
      {"measurement": "Activity", "setting": "CHO [7]", "result": "Non-Toxic"},
      {"measurement": "Activity", "setting": "Escherichia coli [8]", "result": "Active"},
      {"measurement": "Activity", "setting": "Escherichia coli [9]", "result": "Active"},
      {"measurement": "ICmax", "setting": "Escherichia coli [10]", "result": 512, "unit": "µg/mL"},
      {"measurement": "MIC", "setting": "Escherichia coli [10]; Escherichia coli, MRC17", "result": 512, "unit": "µg/mL"},
      {"measurement": "pKi", "setting": "[11]", "result": 4.92},
      {"measurement": "Activity", "setting": "CHO [12]", "result": "Toxic"},
      {"measurement": "Activity", "setting": "Escherichia coli [13]", "result": 100, "unit": "%"},
      {"measurement": "ICmax", "setting": "Escherichia coli [14]", "result": 1024, "unit": "µg/mL"},
      {"measurement": "MIC", "setting": "Escherichia coli [14]; Escherichia coli, MRAE33", "result": 1020, "unit": "µg/mL"},
      {"measurement": "MIC", "setting": "Klebsiella pneumoniae", "result": 500, "unit": "µg/mL"},
      {"measurement": "pKi", "setting": "[15]", "result": 4.55},
      {"measurement": "Activity", "setting": "Escherichia coli [16]", "result": ">95", "unit": "%"},
      {"measurement": "MIC", "setting": "Streptococcus pneumoniae [17]", "result": 62.5, "unit": "µg/mL"},
      {"measurement": "MIC", "setting": "Escherichia coli [18]", "result": 512, "unit": "µg/mL"},
      {"measurement": "ICmax", "setting": "Escherichia coli [19]", "result": 1024, "unit": "µg/mL"}
    ]}
  ]
}
